The values that follow come from ChEMBL document CHEMBL4316645, “Phenolic C-Glycosides and Aglycones from Marine-Derived Aspergillus sp. and Their Anti-Inflammatory Activities” (J Nat Prod, 2019).

In test [1] the test system is RAW264.7. Put plainly: Inhibition of LPS-induced nitric oxide production in mouse RAW264.7 cells preincubated for 2 hrs followed by LPS-stimulation and measured after 12 hrs by Griess assay. The format is functional, cell-based. An outline of the steps: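 RAW264.7 cells seeded at 2 × 10^5 cells/well and preincubated 24 h, then treated 2 h with test compounds from 40 to 0.5 μM, then stimulated with LPS (1 μg/mL) for 12 h. Supernatant spun at 16 000 rpm for 20 min, mixed with Griess reagent (0.1% naphthyl ethylenediamine dihydrochloride, 1% sulfanilamide, 2% phosphoric acid) for 10 min at rt, read at 540 nm. Means of three independent experiments.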
A general note: Nitrite, measured by Griess reagent, commonly stands in for NO production.

In test [2] the test system is RAW264.7. Nature of the test: Antiinflammatory activity in mouse RAW264.7 cells assessed as inhibition of LPS-induced IL-6 production preincubated for 2 hrs followed by LPS-stimulation and measured after 12 hrs by ELISA. The class given is functional, cell-based. An outline of the steps: (§1)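 Cells seeded at 2 × 10^5 cells/well and preincubated 24 h. They were pretreated 2 h with compound, then given LPS (1 μg/mL) for 12 h. IL-1β and IL-6 in the culture medium were measured by ELISA. Data are mean ± SD (n = 3), analysed by one-way ANOVA with Tukey's test against the LPS-only group.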

The test system of test [3] is RAW264.7. Put plainly: Antiinflammatory activity in mouse RAW264.7 cells assessed as inhibition of LPS-induced COX2 expression at 5 to 10 uM preincubated for 2 hrs followed by LPS-stimulation and measured after 12 hrs by Western blot analysis. The format is functional, cell-based. An outline of the steps:
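After 2 h compound pretreatment and 12 h LPS (1 μg/mL), cells were lysed in 20 mM Tris HCl pH 7.4 with protease inhibitors, and protein was quantified. Lysates were run on SDS-PAGE, transferred to PVDF, and blocked in PBS/0.1% Tween 20/5% skim milk for 1 h at rt. Blots were probed overnight at 4 °C for COX-2 and β-actin, developed by chemiluminescence, and bands quantified by densitometry. Mean ± SD, n = 3.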
(In general: A western blot detects proteins with antibodies after separation by electrophoresis.)

For test [4], the system named is RAW264.7. Nature of the test: Antiinflammatory activity in mouse RAW264.7 cells assessed as inhibition of LPS-induced IL-1beta production preincubated for 2 hrs followed by LPS-stimulation and measured after 12 hrs by ELISA. The class given is functional, cell-based. In a few lines:
as §1
On the technique in general: An ELISA detects its analyte on a solid surface through an enzyme-linked reagent.

Test [5] has as its target Transcription factor p65 (Mus musculus) (UniProt Q04207). Nature of the test: Inhibition of NFkappaB p65 nuclear translocation in LPS-stimulated mouse RAW264.7 cells at 5 to 10 uM preincubated for 2 hrs followed by LPS-stimulation and measured after 12 hrs by DAPI staining based fluorescence microscopic analysis. The class given is cell-based. An outline of the steps:
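Cells were fixed in 4% paraformaldehyde for 20 min and permeabilized with 0.2% Triton X-100 for 30 min. After 5% BSA block for 1 h, they were given anti-p65 primary overnight at 4 °C, then Alexa Fluor 594 secondary (1:500) for 1 h at rt. DAPI (5 μg/mL) was applied 30 min at 37 °C. Imaging used fluorescence microscopy, ex/em 590/617 nm for p65 and 360/450 nm for DAPI.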

The source made the active and inactive calls. No cut-off for these calls is given here. A value given as a limit tells only on which side of the number the result lay.

Sequence of Transcription factor p65 (Mus musculus) (Q04207 whole entry): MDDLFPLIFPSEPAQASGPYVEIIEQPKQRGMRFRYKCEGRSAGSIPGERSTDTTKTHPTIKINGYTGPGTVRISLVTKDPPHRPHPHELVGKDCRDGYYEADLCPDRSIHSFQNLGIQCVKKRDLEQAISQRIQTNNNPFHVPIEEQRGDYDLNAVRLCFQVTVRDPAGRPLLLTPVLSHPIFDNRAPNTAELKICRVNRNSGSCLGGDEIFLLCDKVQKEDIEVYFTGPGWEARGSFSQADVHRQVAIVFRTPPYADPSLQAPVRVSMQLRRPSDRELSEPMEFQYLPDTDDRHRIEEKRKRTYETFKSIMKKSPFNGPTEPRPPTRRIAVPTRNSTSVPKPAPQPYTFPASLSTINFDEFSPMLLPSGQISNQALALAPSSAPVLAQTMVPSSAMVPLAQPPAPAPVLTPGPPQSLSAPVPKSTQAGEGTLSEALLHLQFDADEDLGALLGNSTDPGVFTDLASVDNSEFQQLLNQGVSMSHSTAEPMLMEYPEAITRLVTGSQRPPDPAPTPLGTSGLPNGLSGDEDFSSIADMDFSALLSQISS

In general, IC50 refers to the midpoint of a concentration-inhibition curve. A higher IC50 goes with weaker potency in that assay. For the compound `CCC/C=C\C=C\CCc1cc(O)c([C@@H]2O[C@H](CO)[C@@H](O)[C@H](O)[C@H]2O)c(O)c1`, in the test with RAW264.7 [1], 30 µM corresponded to half-maximal inhibition (IC50). Take `CCC/C=C/C=C\CCc1cc(O)c([C@@H]2O[C@H](CO)[C@@H](O)[C@H](O)[C@H]2O)c(O)c1`: the IC50 with RAW264.7 [1] is over 40 µM. Regarding `CCC/C=C/C=C/CCc1cc(O)cc(O)c1`, the inhibition result in the test on RAW264.7 [2] and with RAW264.7 [4] was “Dose-dependent effect” in each case. Besides, the inhibition result (with RAW264.7 [3]; in test [5]) was “Active” each time. In the test on RAW264.7 [1], this compound showed a 50% inhibitory concentration (IC50) of 6 µM. In the test with RAW264.7 [1], `CCC/C=C/C=C\CCc1cc(O)cc(O)c1` returned an IC50 of 28 µM. The same measure, in the same setting: the value for `CCC/C=C/C=C/CCc1cc(O)c([C@@H]2O[C@H](CO)[C@@H](O)[C@H](O)[C@H]2O)c(O)c1` was over 40 µM; that for `C/C=C/C=C/CCc1cc(O)c([C@@H]2O[C@H](CO)[C@@H](O)[C@H](O)[C@H]2O)c(O)c1C(=O)OC` was over 40 µM; that for `CCC/C=C\C=C\CCc1cc(O)c([C@@H]2O[C@H](CO)[C@@H](O)[C@H](O)[C@H]2O)c(O)c1C(=O)OC` was 14 µM.

On to `CCC/C=C/C=C/CCc1cc(O)cc(O)c1C(=O)O`, for which it took 9.9 µM to reach half-maximal inhibition with RAW264.7 [1] (IC50). Turning to `CCC/C=C/C=C/CCc1cc(O)c([C@@H]2O[C@H](CO)[C@@H](O)[C@H](O)[C@H]2O)c(O)c1C(=O)OC`, the 50% inhibitory concentration (IC50) with RAW264.7 [1] was over 40 µM. Consider `CC/C=C/C=C/CCc1cc(O)c([C@@H]2O[C@H](CO)[C@@H](O)[C@H](O)[C@H]2O)c(O)c1C(=O)OC`, for which the half-inhibitory concentration (IC50) in the test on RAW264.7 [1] turned out to be 19 µM. Still for that read-out and setting: the value for `CCC/C=C/C=C\CCc1cc(O)c([C@@H]2O[C@H](CO)[C@@H](O)[C@H](O)[C@H]2O)c(O)c1C(=O)OC` was over 40 µM; that for `CCC/C=C/C=C/CCc1cc(O)c([C@@H]2O[C@H](CO)[C@@H](O)[C@H](O)[C@H]2O)c(O)c1C(=O)OCC` was 15 µM; that for `CCC/C=C/C=C/C1Cc2cc(O)cc(O)c2C(=O)O1` (configuration not stated) was 17 µM.
